Only some compounds are listed: those with a hit (about 2.4% of all), similar ones and a draw of the others.
ERAP1 inh – human ERAP1 aminopeptidase inhibitors, primary screen, biochemical, single point, plate reader; Endoplasmic reticulum aminopeptidase 1 (Homo sapiens), Q9NZ08; recombinant ERAP1, Leu-AMC fluorescence, 60 min; inhibition, % at 10.7 µM; hit rate 0.15% among 340,000; AID 652197, 2013;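 active = mean replicate inhibition of at least 30%, or all replicates individually reaching that 30% level; inactive = mean below 30% and not every replicate reaching it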;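 note: 0% = neutral control wells and 100% = L-leucinethiol positive control wells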
Target sequence (Q9NZ08 whole entry, looked up): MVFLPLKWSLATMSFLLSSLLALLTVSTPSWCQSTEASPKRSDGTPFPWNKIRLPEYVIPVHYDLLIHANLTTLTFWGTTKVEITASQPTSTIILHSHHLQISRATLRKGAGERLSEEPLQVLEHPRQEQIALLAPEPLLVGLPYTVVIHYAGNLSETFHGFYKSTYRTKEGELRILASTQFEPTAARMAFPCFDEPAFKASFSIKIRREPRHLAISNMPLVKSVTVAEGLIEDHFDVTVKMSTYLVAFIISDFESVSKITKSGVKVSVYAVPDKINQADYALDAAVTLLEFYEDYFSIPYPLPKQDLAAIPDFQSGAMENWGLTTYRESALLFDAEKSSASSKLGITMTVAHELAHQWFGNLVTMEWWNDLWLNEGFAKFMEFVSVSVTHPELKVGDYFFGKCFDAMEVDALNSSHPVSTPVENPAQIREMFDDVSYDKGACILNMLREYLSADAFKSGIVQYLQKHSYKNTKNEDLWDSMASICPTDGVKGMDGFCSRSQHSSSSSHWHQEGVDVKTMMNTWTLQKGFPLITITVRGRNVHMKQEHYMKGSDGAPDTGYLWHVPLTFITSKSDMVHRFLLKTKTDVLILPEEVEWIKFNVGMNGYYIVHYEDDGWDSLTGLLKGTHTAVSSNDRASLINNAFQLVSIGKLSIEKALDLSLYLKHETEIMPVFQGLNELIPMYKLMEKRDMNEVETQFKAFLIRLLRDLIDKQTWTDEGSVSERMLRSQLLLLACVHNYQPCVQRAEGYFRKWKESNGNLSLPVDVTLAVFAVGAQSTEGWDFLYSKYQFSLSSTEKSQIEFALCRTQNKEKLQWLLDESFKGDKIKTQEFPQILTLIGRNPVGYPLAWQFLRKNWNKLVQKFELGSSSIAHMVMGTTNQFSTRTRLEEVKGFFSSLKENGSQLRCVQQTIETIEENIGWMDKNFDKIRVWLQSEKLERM
rRNA inh HTS – reduced GFP signal of wild-type E. coli, primary screen, bacterial rRNA inhibitor project, GFP/RFP fluorescence, OD600, single point | AID 720706, 2013 | hit rate 1.6% among 350,000 | GFP signal change (wild-type ribosome), % (test concentration not listed) | E. coli WT GFP vs humanized-ribosome RFP mutants, 24 h; active compounds read low; DMSO median 0, no signal -100;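 active = significant combined selectivity score with lowered wild-type GFP, culture density cut under 30%, mutant RFP and density less affected; inactive = any of these conditions unmet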
ARNT TACC3 PPI – disruptors of ARNT/TACC3 protein interaction, primary screen, biochemical, AlphaScreen, single concentration. Transforming acidic coiled-coil-containing protein 3 (Homo sapiens), Q9Y6A5. AlphaScreen His-ARNT PAS-B/GST-TACC3 binding, luminescence; TACC3 fragment carries E629A point mutation. inhibition, % at 9.99 µM. hit rate 0.66% among 390,000;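 active = mean inhibition of replicates at least 50% and at least half of replicates each reaching 50%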;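 note: 0% = complete ARNT plus TACC3 wells and 100% = ARNT alone without TACC3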
PGC1a acetyl inh – inhibitors of PGC1a acetylation signal, primary screen, cell-based, U2OS, AlphaScreen, inhibitor mode; AlphaScreen anti-acetyl-lysine; with virally co-expressed GCN5 acetyltransferase; inhibition, % at 15.6 µM; hit rate 0.17% among 350,000;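 active = every replicate shows inhibition of at least 40%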;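 note: 0% = neutral control wells and 100% = positive control wells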
CASP6 VEID inh – human caspase-6 inhibitors, primary screen, biochemical, VEID-R110 fluorescence, single point, set 2 | hit rate 0.53% among 350,000 | AID 686996, 2013 | inhibition, % at 12.5 µM | purified caspase-6, Z-VEID-R110 cleavage fluorescence | P55212;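 active = mean inhibition across replicates at least about 35%, with every replicate also reaching that limit, limit read from the data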;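 note: 0% = median of neutral control wells and 100% = no fluorescence left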
S100A4 inh HTS – inhibitors of S100A4-myosin IIA peptide binding, primary screen, biochemical, fluorescence polarization, TAMRA-MyoIIA peptide | Protein S100-A4 (Homo sapiens), P26447 | inhibition, % at 10.7 µM | hit rate 0.14% among 360,000 | AID 652163, 2013;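 active = mean inhibition of at least 70% across replicates, with every replicate also reaching that level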
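incubation = readout 5 min after mixing, signal stable up to 60 min | system = S100A4 monomer protein | buffer or medium = HEPES pH 7.2 with CaCl2, KCl, NaCl, DTT, Triton | benchmarks = neutral control DMSO, positive control TFP | also added = fluorescent myosin IIA peptide, 5 nM | compound dosing = one concentration per compound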
Active calls of the source: *; · = not tested or not shown; + = active, no number.

SMILES	ERAP1 inh	rRNA inh HTS	ARNT TACC3 PPI	PGC1a acetyl inh	CASP6 VEID inh	S100A4 inh HTS
O=C(Nc1ccccc1-c1ccccc1)c1ccccc1Br	12	-15	-9	·	0	1
O=C(NC1CCCCC1)NC1CCN(C(=S)NCc2ccco2)CC1	·	·	7	-12	·	·
Cc1ccc(S(=O)(=O)N2CCC(C(=O)NCCCN3CCOCC3)CC2)cc1C	-4	5	-3	·	60*	0
CC(C)CC#Cc1ccc2c(c1)O[C@@H](CN(C)CC1CCOCC1)[C@@H](C)CN([C@@H](C)CO)S2(=O)=O	0	0	10	-7	0	11
CC(=O)Nc1ccc(S(=O)(=O)NC2=C(N3CCN(Cc4ccccc4)CC3)C(=O)c3ccccc3C2=O)cc1	1	-26	26	-15	30	-11
CC1CCCN(C(=O)COc2ccc3c(c2)OCO3)C1 (stereo not drawn)	-1	4	-9	-2	5	-12
CCCC(=O)Nc1cccc(S(=O)(=O)N(C)c2ccccc2)c1	·	·	-4	2	·	·
Nc1ccc(S(=O)(=O)Nc2nc3ccccc3o2)cc1	-1	7	5	15	62*	4
CC=Cc1ccc2n(c1=O)C[C@@H]1[C@@H](CO)[C@H](C(=O)NCc3ccc4c(c3)OCO4)[C@H]2N1C(C)=O (mixture of isomers)	-4	-2	1	·	-9	125*
COc1cccc(NC(=O)C(=O)N/N=C/c2cc(C)n(-c3ccc(Cl)c(Cl)c3)c2C)c1	2	-18*	0	-3	-3	-4
c1ccc(OCCn2c(-c3ccco3)nc3ccccc32)cc1	2	-46*	6	-9	1	8
O=C(Nc1ccc(S(=O)(=O)Nc2ncccn2)cc1)c1ccc(S(=O)(=O)N2CCCC2)cc1	-1	15	-2	-2	1	1
CC(=O)N1[C@H](C(=O)N(C)C)[C@@H](CO)[C@@H]2Cn3c(ccc(-c4ccc(F)cc4)c3=O)[C@@H]21	·	4	31	·	·	13
O=C1C(Cl)=C(N2CCOCC2)C(=O)N1c1cccc(Cl)c1	·	·	-11	-5	·	·
COc1ccc(-c2cc(C(=O)Oc3ccc([N+](=O)[O-])cc3)c3ccccc3n2)cc1	·	·	-21	12	·	·
C[C@@H]1CN([C@H](C)CO)C(=O)CCCn2cc(nn2)CO[C@@H]1CN(C)C(=O)c1cc(-c2ccccc2)on1	·	-6	·	-6	·	·
Cc1noc(C)c1NC(=O)Nc1ccc2c(c1)CC(=O)N([C@@H](C)CO)C[C@@H](C)[C@@H](CN(C)Cc1ccc(Oc3ccccc3)cc1)O2	·	-9	-50	-1	·	·
CN1CCN(c2ccc(CNC(=O)C3Cc4c(-c5ccc6c(c5)OCO6)ccnc4O3)cc2)CC1 (stereo not drawn)	-3	2	·	·	80*	9
CC(Oc1ccccc1)C(=O)Nc1nc(-c2ccccn2)cs1 (stereo not drawn)	-1	-55	68*	·	1	0
CC(=NNC(N)=O)C1=C(O)C(C(C)C)NC1=O (stereo not drawn)	-1	14	60*	·	2	9
O=C(C[C@H]1CC[C@@H](NC(=O)C2CCOCC2)[C@@H](CO)O1)Nc1ccc(-c2ccccc2)cc1	-2	-2	14	-1	0	-36
COc1ccc(CN(C)C[C@H]2Oc3c(NC(=O)c4ccc(-c5nccs5)cc4)cccc3C(=O)N([C@@H](C)CO)C[C@H]2C)cc1	5	-4	·	-10	-3	-5
CN(CCOc1ccccc1Cl)Cc1ccccc1	1	-7	-5	0	1	0
CCCn1cc(C(CC(=O)O)C(=O)O)c2ccccc21 (stereo not drawn)	·	·	1	-8	·	·
CCCCn1c(N)c(Sc2ccc(Cl)cc2)c(=O)[nH]c1=O	4	-21*	8	-13	0	4
SMILES	ERAP1 inh	rRNA inh HTS	ARNT TACC3 PPI	PGC1a acetyl inh	CASP6 VEID inh	S100A4 inh HTS
COc1cc([N+](=O)[O-])ccc1NC(=S)NNC(=O)CCC(=O)Nc1ccccc1Cl	-2	-17*	1	5	4	4
C[C@H](CO)N1C[C@H](C)[C@@H](CN(C)C(=O)Nc2ccc3c(c2)OCO3)Oc2ccc(N(C)C)cc2C1=O	-4	1	10*	-12	-3	5
CCNc1nc(NCC)nc(C(=O)NN)n1	·	·	75*	-8	·	·
C/C=C/c1ccc([C@@H]2[C@H](CO)N(C(=O)C3CCCC3)C23CN(S(C)(=O)=O)C3)cc1	-12	0	·	-5	58*	-6
O=[N+]([O-])c1ccc(O)c(/C=N/Nc2ccccn2)c1	-2	-14	61*	20	2	-2
C[C@@H]1CN([C@@H](C)CO)C(=O)c2cc(-c3ccccc3F)cnc2O[C@@H]1CN(C)C(=O)C1CC1	-2	4	3	-3	-2	-1
CC(C)NC(=O)Nc1ccc2c(c1)C(=O)N([C@H](C)CO)C[C@@H](C)[C@H](CN(C)C(=O)NC1CCCCC1)OCCCC[C@@H](C)O2	0	-2	2	0	7	0
COc1ccc(OC)c(C(=O)COC(=O)c2cc(C)oc2C)c1	·	·	-10	-1	·	·
COc1ccc(C2C(C(=O)c3cccs3)=C(O)C(=O)N2c2cccc(C)n2)cc1 (stereo not drawn)	8	-18*	2	·	4	3
CN1C(=O)CCS(=O)(=O)C1c1ccc(Cl)c(Cl)c1 (stereo not drawn)	-1	10	·	·	57*	0
C[C@@H]1CN([C@H](C)CO)C(=O)c2cccc(NC(=O)c3ccc(-c4nccs4)cc3)c2O[C@H]1CN(C)C(=O)Nc1ccccc1	2	-2	19*	2	-4	1
O=C(O)c1ccc(N/N=C/c2ccc(-c3ccccc3)cc2)cc1	-1	-45	-10	·	15	-2
COc1ccc(N2CCN(C(=O)c3[nH]c(C(F)(F)F)nc3-c3ccccc3)CC2)cc1	·	-26*	·	10	3	-5
CC(=O)c1c(COC(=O)c2ccc(C)cc2)nc2ccccc2[n+]1[O-]	-2	15	·	9	3	1
Clc1cncc(Cl)c1N/N=C/c1ccncc1	1	-5	-13	32	2	15

Assay outcomes: PubChem BioAssay, Broad Institute
